Assay results as given in ChEMBL document CHEMBL5724801, “EUbOPEN Chemogenomics Library - Multiplex” (2024).
Where “and” joins values, the source holds several entries; their conditions need not be identical. Equal entries are not always repeated.

What was measured:
Fibroblast = test: Multiplex assay against human fibroblast; format: toxicity, cell-based
Summary of the method: (§1)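 Cells were classed with CellPathfinder machine-learning gating, first as Hoechst high-intensity objects or normal cells, then (normal cells) as healthy, pyknosed or fragmented nuclei, and finally (pyknosed cells) as mitotic or apoptotic. Staining of live cells at seeding used Hoechst33342, BioTracker Green Microtubule Cytoskeleton Dye, MitoTracker Red and Annexin V Alexa Fluor 680, with imaging on a CQ1 microscope at 37°C and 5% CO2 after compound addition. Tubulin, mitochondrial-mass and membrane-permeability phenotypes are per cents of healthy-nucleus cells.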

HEK-293T = test: Multiplex assay against HEK293T; format: toxicity, cell-based; settings: human; summary of the method: as §1
[1] = 12 h, 1 µM, compound concentration 1 uM
[2] = 12 h, 10 µM, compound concentration 10 uM
[3] = 24 h, 1 µM, compound concentration 1 uM
[4] = 24 h, 10 µM, compound concentration 10 uM
[5] = 48 h, 1 µM, compound concentration 1 uM
[6] = 48 h, 10 µM, compound concentration 10 uM

## O=C(NCCO)c1cccc(-c2cc(Nc3ccc(OC(F)(F)F)cc3)ncn2)c1
Fibroblast; [1]
  Population Apoptotic (%): 46% and 38%
  Population Fragmented Nuclei (%): 16% and 29%
  Population Healthy Nuclei (%): 60% and 46%
  Population Hoechst High Intensity Objects (%): 3% and 4%
  Population Membrane Permeable-Phenotype (%): 1% and 10%
  Population Mitochondria Different-Phenotype (%): 6% and 8%
  Population Mitotic Cells (%): 53% and 61%
  Population Normal (%): 96% and 95%
  Population Pyknosed Nuclei (%): 24% and 23%
  Population Tubulin-Different-Phenotype (%): 33% and 46%
  Total Cell Count: 130 and 149
Fibroblast; [2]
  Population Apoptotic (%): 37% and 40%
  Population Fragmented Nuclei (%): 17% and 22%
  Population Healthy Nuclei (%): 59% and 36%
  Population Hoechst High Intensity Objects (%): 5% and 10%
  Population Membrane Permeable-Phenotype (%): 0% and 11%
  Population Mitochondria Different-Phenotype (%): 13% and 11%
  Population Mitotic Cells (%): 62% and 59%
  Population Normal (%): 94% and 89%
  Population Pyknosed Nuclei (%): 22% and 40%
  Population Tubulin-Different-Phenotype (%): 54% and 79%
  Total Cell Count: 185 and 192
Fibroblast; [3]
  Population Apoptotic (%): 56% and 52%
  Population Fragmented Nuclei (%): 16% and 24%
  Population Healthy Nuclei (%): 60% and 50%
  Population Hoechst High Intensity Objects (%): 1% and 2%
  Population Membrane Permeable-Phenotype (%): 2% and 5%
  Population Mitochondria Different-Phenotype (%): 4% and 5%
  Population Mitotic Cells (%): 43% and 47%
  Population Normal (%): 98% and 97%
  Population Pyknosed Nuclei (%): 22% and 25%
  Population Tubulin-Different-Phenotype (%): 33% and 42%
  Total Cell Count: 135 and 139
Fibroblast; [4]
  Population Apoptotic (%): 50% and 41%
  Population Fragmented Nuclei (%): 14% and 30%
  Population Healthy Nuclei (%): 61% and 36%
  Population Hoechst High Intensity Objects (%): 11% and 7%
  Population Membrane Permeable-Phenotype (%): 1% and 10%
  Population Mitochondria Different-Phenotype (%): 21% and 25%
  Population Mitotic Cells (%): 50% and 58%
  Population Normal (%): 88% and 92%
  Population Pyknosed Nuclei (%): 24% and 32%
  Population Tubulin-Different-Phenotype (%): 53% and 84%
  Total Cell Count: 175 and 187
Fibroblast; [5]
  Population Apoptotic (%): 82% and 45%
  Population Fragmented Nuclei (%): 21% and 31%
  Population Healthy Nuclei (%): 65% and 53%
  Population Hoechst High Intensity Objects (%): 1%
  Population Membrane Permeable-Phenotype (%): 3% and 6%
  Population Mitochondria Different-Phenotype (%): 1% and 4%
  Population Normal (%): 98%
  Population Pyknosed Nuclei (%): 13% and 14%
  Population Tubulin-Different-Phenotype (%): 28% and 38%
  Total Cell Count: 130 and 156
Fibroblast; [6]
  Population Apoptotic (%): 70% and 76%
  Population Fragmented Nuclei (%): 35% and 40%
  Population Healthy Nuclei (%): 51% and 47%
  Population Hoechst High Intensity Objects (%): 13% and 6%
  Population Membrane Permeable-Phenotype (%): 0% and 13%
  Population Mitochondria Different-Phenotype (%): 26% and 19%
  Population Mitotic Cells (%): 30% and 23%
  Population Normal (%): 86% and 93%
  Population Pyknosed Nuclei (%): 13% and 11%
  Population Tubulin-Different-Phenotype (%): 64% and 86%
  Total Cell Count: 170 and 198
HEK-293T; [1]
  Population Apoptotic (%): 27% and 40%
  Population Fragmented Nuclei (%): 7% and 4%
  Population Healthy Nuclei (%): 78% and 77%
  Population Hoechst High Intensity Objects (%): 8% and 6%
  Population Membrane Permeable-Phenotype (%): 0%
  Population Mitochondria Different-Phenotype (%): 47% and 60%
  Population Mitotic Cells (%): 72% and 59%
  Population Normal (%): 91% and 93%
  Population Pyknosed Nuclei (%): 13% and 17%
  Population Tubulin-Different-Phenotype (%): 23% and 16%
  Total Cell Count: 409 and 262
HEK-293T; [2]
  Population Apoptotic (%): 55% and 63%
  Population Fragmented Nuclei (%): 6% and 5%
  Population Healthy Nuclei (%): 76% and 73%
  Population Hoechst High Intensity Objects (%): 10% and 12%
  Population Membrane Permeable-Phenotype (%): 0%
  Population Mitochondria Different-Phenotype (%): 69% and 74%
  Population Mitotic Cells (%): 44% and 36%
  Population Normal (%): 89% and 87%
  Population Pyknosed Nuclei (%): 17% and 21%
  Population Tubulin-Different-Phenotype (%): 49% and 26%
  Total Cell Count: 374 and 325
HEK-293T; [3]
  Population Apoptotic (%): 26% and 41%
  Population Fragmented Nuclei (%): 11% and 7%
  Population Healthy Nuclei (%): 78% and 79%
  Population Hoechst High Intensity Objects (%): 4% and 6%
  Population Membrane Permeable-Phenotype (%): 0%
  Population Mitochondria Different-Phenotype (%): 21% and 38%
  Population Mitotic Cells (%): 73% and 58%
  Population Normal (%): 95% and 93%
  Population Pyknosed Nuclei (%): 10% and 13%
  Population Tubulin-Different-Phenotype (%): 15% and 17%
